In ChEMBL document CHEMBL3046604, “Synthesis and fungistatic activity of new groups of 2,4-dihydroxythiobenzoyl derivatives against phytopathogenic fungi” (J Agric Food Chem, 2003):
Activity calls are given as the source filed them. The rule behind the calls is not given here.

Legend:
Blumeria graminis [1] = test: Fungistatic activity against Blumeria graminis infested wheat seedling assessed as inhibition of fungal infection at 500 ug/ml applied as spray after 7 to 14 days under green house conditions relative to control; type: functional
Method in brief: (§1)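 Greenhouse test on healthy wheat seedlings with Erysiphe graminis. At the well-developed first-leaf stage, plants were sprayed with compound solution at 1000 or 500 µg/mL, 10 mL of solution per treatment, with three repeats in 9 cm paraffin cups.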

Blumeria graminis [2] = test: Fungistatic activity against Blumeria graminis infested wheat seedling assessed as inhibition of fungal infection at 1000 ug/ml applied as spray after 7 to 14 days under green house conditions relative to control; type: functional; method in brief: as §1
Phytophthora cactorum [3] = test: Fungistatic activity against Phytophthora cactorum assessed as mycelial growth inhibition at 20 ug/ml after 4 to 8 days relative to control; type: functional; settings: read-out: GI
Method in brief: (§2)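 Compound solutions or suspensions were diluted into PDA agar to final 200 or 20 µg/mL and poured into Petri dishes. Once the agar set, mycelium-covered agar disks of the fungus were placed at three sites on the surface. Linear colony growth was measured after 4-8 days, depending on the culture. Inhibition J = [(C − T)/C] × 100 versus untreated control, reported on a four-degree scale.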

Phytophthora cactorum [4] = test: Fungistatic activity against Phytophthora cactorum assessed as mycelial growth inhibition at 200 ug/ml after 4 to 8 days relative to control; type: functional; settings: read-out: GI; method in brief: as §2
Fusarium culmorum [5] = test: Fungistatic activity against Fusarium culmorum assessed as mycelial growth inhibition at 20 ug/ml after 4 to 8 days relative to control; type: functional; settings: read-out: GI; method in brief: as §2
Fusarium culmorum [6] = test: Fungistatic activity against Fusarium culmorum assessed as mycelial growth inhibition at 200 ug/ml after 4 to 8 days relative to control; type: functional; settings: read-out: GI; method in brief: as §2
Rhizoctonia solani [7] = test: Fungistatic activity against Rhizoctonia solani assessed as mycelial growth inhibition at 20 ug/ml after 4 to 8 days relative to control; type: functional; settings: read-out: GI; method in brief: as §2
Rhizoctonia solani [8] = test: Fungistatic activity against Rhizoctonia solani assessed as mycelial growth inhibition at 200 ug/ml after 4 to 8 days relative to control; type: functional; settings: read-out: GI; method in brief: as §2
Botrytis cinerea [9] = test: Fungistatic activity against Botryotinia fuckeliana assessed as mycelial growth inhibition at 20 ug/ml after 4 to 8 days relative to control; type: functional; settings: for inhibition of growth at 20 µg/mL: read-out: GI; method in brief: as §2
Alternaria alternata [10] = test: Fungistatic activity against Alternaria alternata assessed as mycelial growth inhibition at 20 ug/ml after 4 to 8 days relative to control; type: functional; settings: for inhibition of growth at 20 µg/mL: read-out: GI; method in brief: as §2
Botrytis cinerea [11] = test: Fungistatic activity against Botryotinia fuckeliana assessed as mycelial growth inhibition at 200 ug/ml after 4 to 8 days relative to control; type: functional; settings: for inhibition of growth at 200 µg/mL: read-out: GI; method in brief: as §2
[12] = Lipophilicity, log K of the compound in methanol-water mixture by HPLC; type: physicochemical
Method in brief: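 Reversed-phase HPLC on a Hypersil BDS C18 column (5 µm, 150 × 4.6 mm) with UV detection at 320 nm. Samples were dissolved in methanol. Mobile phase was methanol at varying volume fractions in 10 mM acetate buffer pH 4, run at 1 mL/min and room temperature. Dead time was taken from injection of acetone dissolved in water.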

Alternaria alternata [13] = test: Fungistatic activity against Alternaria alternata assessed as mycelial growth inhibition at 200 ug/ml after 4 to 8 days relative to control; type: functional; settings: for inhibition of growth at 200 µg/mL: read-out: GI; method in brief: as §2

Compound `Oc1ccc(C(=S)NNC(=S)Nc2ccc(F)cc2)c(O)c1` has an inhibition at 500 µg/mL (Blumeria graminis [1]) of 0%, an inhibition at 1000 µg/mL (Blumeria graminis [2]) of 0% and an inhibition of growth at 20 µg/mL (Phytophthora cactorum [3]) of 0%. For the same compound, the inhibition of growth at 200 µg/mL (Phytophthora cactorum [4]) was 0%, the inhibition of growth at 20 µg/mL (Fusarium culmorum [5]) was 0% and the inhibition of growth at 200 µg/mL (Fusarium culmorum [6]) was 0%. It also gave an inhibition of growth at 20 µg/mL (Rhizoctonia solani [7]) of 0%, an inhibition of growth at 200 µg/mL (Rhizoctonia solani [8]) of 0% and an inhibition of growth at 20 µg/mL (Botrytis cinerea [9]) of 0%. The inhibition of growth at 20 µg/mL (Alternaria alternata [10]) was 0%, the inhibition of growth at 200 µg/mL (Botrytis cinerea [11]) was 0% and the “log K” value [12] was 0.24. The inhibition of growth at 200 µg/mL (Alternaria alternata [13]) was 21%.

For `Oc1ccc(C(=S)Nc2ccc(OCc3ccccc3)cc2)c(O)c1`, the inhibition at 500 µg/mL (Blumeria graminis [1]) was 0%, the inhibition at 1000 µg/mL (Blumeria graminis [2]) was 21% and the inhibition of growth at 20 µg/mL (Phytophthora cactorum [3]) was 0%. The inhibition of growth at 200 µg/mL (Phytophthora cactorum [4]) was 41%, the inhibition of growth at 20 µg/mL (Fusarium culmorum [5]) was 0% and the inhibition of growth at 200 µg/mL (Fusarium culmorum [6]) was 21%. The inhibition of growth at 20 µg/mL (Rhizoctonia solani [7]) was 0%, the inhibition of growth at 200 µg/mL (Rhizoctonia solani [8]) was 41% and the inhibition of growth at 20 µg/mL (Botrytis cinerea [9]) was 21%. For the same compound, the inhibition of growth at 20 µg/mL (Alternaria alternata [10]) was 0%, the inhibition of growth at 200 µg/mL (Botrytis cinerea [11]) was 61% and the “log K” value [12] was 0.423. For the same compound, the inhibition of growth at 200 µg/mL (Alternaria alternata [13]) was 61%.

For `Oc1ccc(C(=S)NC(=S)c2cccnc2)c(O)c1`, the inhibition at 500 µg/mL (Blumeria graminis [1]) was 0%, the inhibition at 1000 µg/mL (Blumeria graminis [2]) was 21% and the inhibition of growth at 20 µg/mL (Phytophthora cactorum [3]) was 0%. The inhibition of growth at 200 µg/mL (Phytophthora cactorum [4]) was 81%, the inhibition of growth at 20 µg/mL (Fusarium culmorum [5]) was 0% and the inhibition of growth at 200 µg/mL (Fusarium culmorum [6]) was 81%. For the same compound, the inhibition of growth at 20 µg/mL (Rhizoctonia solani [7]) was 0%, the inhibition of growth at 200 µg/mL (Rhizoctonia solani [8]) was 61% and the inhibition of growth at 20 µg/mL (Botrytis cinerea [9]) was 0%. For the same compound, the inhibition of growth at 20 µg/mL (Alternaria alternata [10]) was 0%, the inhibition of growth at 200 µg/mL (Botrytis cinerea [11]) was 81% and the “log K” value [12] was 0.751. It also gave an inhibition of growth at 200 µg/mL (Alternaria alternata [13]) of 61%.

For `Oc1ccc(C(=S)Nc2cc(C(F)(F)F)ccc2N2CCOCC2)c(O)c1`, the inhibition at 500 µg/mL (Blumeria graminis [1]) was 0%, the inhibition at 1000 µg/mL (Blumeria graminis [2]) was 0% and the inhibition of growth at 20 µg/mL (Phytophthora cactorum [3]) was 0%. The inhibition of growth at 200 µg/mL (Phytophthora cactorum [4]) was 41%, the inhibition of growth at 20 µg/mL (Fusarium culmorum [5]) was 0% and the inhibition of growth at 200 µg/mL (Fusarium culmorum [6]) was 21%. It also gave an inhibition of growth at 20 µg/mL (Rhizoctonia solani [7]) of 0%, an inhibition of growth at 200 µg/mL (Rhizoctonia solani [8]) of 0% and an inhibition of growth at 20 µg/mL (Botrytis cinerea [9]) of 0%. The inhibition of growth at 20 µg/mL (Alternaria alternata [10]) was 0%, the inhibition of growth at 200 µg/mL (Botrytis cinerea [11]) was 21% and the “log K” value [12] was 0.035. The inhibition of growth at 200 µg/mL (Alternaria alternata [13]) was 21%.

For `CCOC(=O)c1c(C)csc1NC(=S)c1ccc(O)cc1O`, the “log K” value [12] was -0.28.

With `CC(C)(C)c1nnc(NC(=S)c2ccc(O)cc2O)s1` the inhibition at 500 µg/mL (Blumeria graminis [1]) was 0%, the inhibition at 1000 µg/mL (Blumeria graminis [2]) was 21% and the inhibition of growth at 20 µg/mL (Phytophthora cactorum [3]) was 0%. The inhibition of growth at 200 µg/mL (Phytophthora cactorum [4]) was 0%, the inhibition of growth at 20 µg/mL (Fusarium culmorum [5]) was 0% and the inhibition of growth at 200 µg/mL (Fusarium culmorum [6]) was 0%. It also gave an inhibition of growth at 20 µg/mL (Rhizoctonia solani [7]) of 0%, an inhibition of growth at 200 µg/mL (Rhizoctonia solani [8]) of 0% and an inhibition of growth at 20 µg/mL (Botrytis cinerea [9]) of 0%. The inhibition of growth at 20 µg/mL (Alternaria alternata [10]) was 0%, the inhibition of growth at 200 µg/mL (Botrytis cinerea [11]) was 0% and the “log K” value [12] was -0.131. For the same compound, the inhibition of growth at 200 µg/mL (Alternaria alternata [13]) was 0%.

In the case of `O=C(NNC(=S)c1ccc(O)cc1O)c1ccncc1`, the “log K” value [12] is reported as -0.21.

In the case of `O=C(CC(=O)c1ccc(NC(=S)c2ccc(O)cc2O)cc1)Nc1ccccc1Cl`, the “log K” value [12] is reported as -0.29.

In the case of `COC(=O)Nc1nc2ccccc2[nH]1` [CARBENDAZIM], the inhibition of growth at 20 µg/mL (Phytophthora cactorum [3]) is reported as 81%, the inhibition of growth at 200 µg/mL (Phytophthora cactorum [4]) is reported as 81% and the inhibition of growth at 20 µg/mL (Fusarium culmorum [5]) is reported as 81%. The inhibition of growth at 200 µg/mL (Fusarium culmorum [6]) was 81%, the inhibition of growth at 20 µg/mL (Rhizoctonia solani [7]) was 81% and the inhibition of growth at 200 µg/mL (Rhizoctonia solani [8]) was 81%. The “growth inhibition (GI)” value (Botrytis cinerea [9]) was “inactive”, the “growth inhibition (GI)” value (Alternaria alternata [10]) was “inactive” and the “growth inhibition (GI)” value (Botrytis cinerea [11]) was “inactive”. The “growth inhibition (GI)” value (Alternaria alternata [13]) was “inactive”.

For `CCOc1ccc(C(=O)NNC(=S)c2ccc(O)cc2O)cc1`, the “log K” value [12] was 0.352.

In the case of `Oc1ccc(C(=S)NNc2nncc3ccccc23)c(O)c1`, the “log K” value [12] is reported as 0.228.
